Experimental data reported in ChEMBL document CHEMBL5724801, “EUbOPEN Chemogenomics Library - Multiplex” (2024).
Several values for one entry are separate records, joined by “and”; a condition that tells them apart may be missing. Equal entries are not always repeated.

Tested on: Fibroblast
Experiment: Multiplex assay against human fibroblast
Format: toxicity, cell-based
Outline: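 Live cells carried four stains from seeding: Hoechst33342, BioTracker Green Microtubule Cytoskeleton Dye, MitoTracker Red and Annexin V Alexa Fluor 680. They were imaged on a CQ1 microscope at 37°C and 5% CO2 after compound addition. Using CellPathfinder machine-learning gating, cells were split into Hoechst high-intensity objects or normal cells, normal cells into healthy, pyknosed or fragmented nuclei, and pyknosed cells into mitotic or apoptotic; tubulin, mitochondrial-mass and membrane-permeability phenotypes are per cents of healthy-nucleus cells.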

[1] = 12 h, 1 µM, compound concentration 1 uM
[2] = 12 h, 10 µM, compound concentration 10 uM
[3] = 24 h, 1 µM, compound concentration 1 uM
[4] = 24 h, 10 µM, compound concentration 10 uM
[5] = 48 h, 1 µM, compound concentration 1 uM
[6] = 48 h, 10 µM, compound concentration 10 uM

Compound: CC(C)(C)c1ccc(CSc2cnn(C(C)(C)C)c(=O)c2Cl)cc1 [PYRIDABEN]
- Population Apoptotic (%) [1]: 46% and 44%
- Population Fragmented Nuclei (%) [1]: 15% and 27%
- Population Healthy Nuclei (%) [1]: 66% and 47%
- Population Hoechst High Intensity Objects (%) [1]: 1% and 4%
- Population Membrane Permeable-Phenotype (%) [1]: 3% and 12%
- Population Mitochondria Different-Phenotype (%) [1]: 1% and 7%
- Population Mitotic Cells (%) [1]: 53% and 55%
- Population Normal (%) [1]: 98% and 95%
- Population Pyknosed Nuclei (%) [1]: 17% and 25%
- Population Tubulin-Different-Phenotype (%) [1]: 28% and 57%
- Total Cell Count [1]: 148 and 142
- Population Apoptotic (%) [2]: 25% and 47%
- Population Fragmented Nuclei (%) [2]: 11% and 25%
- Population Healthy Nuclei (%) [2]: 68% and 49%
- Population Hoechst High Intensity Objects (%) [2]: 4% and 1%
- Population Membrane Permeable-Phenotype (%) [2]: 2% and 12%
- Population Mitochondria Different-Phenotype (%) [2]: 5% and 4%
- Population Mitotic Cells (%) [2]: 74% and 52%
- Population Normal (%) [2]: 95% and 98%
- Population Pyknosed Nuclei (%) [2]: 20% and 25%
- Population Tubulin-Different-Phenotype (%) [2]: 35% and 54%
- Total Cell Count [2]: 139 and 136
- Population Apoptotic (%) [3]: 35% and 36%
- Population Fragmented Nuclei (%) [3]: 17% and 30%
- Population Healthy Nuclei (%) [3]: 71% and 48%
- Population Hoechst High Intensity Objects (%) [3]: 0% and 4%
- Population Membrane Permeable-Phenotype (%) [3]: 0% and 7%
- Population Mitochondria Different-Phenotype (%) [3]: 2% and 8%
- Population Mitotic Cells (%) [3]: 64% and 63%
- Population Normal (%) [3]: 99% and 95%
- Population Pyknosed Nuclei (%) [3]: 11% and 21%
- Population Tubulin-Different-Phenotype (%) [3]: 20% and 50%
- Total Cell Count [3]: 148
- Population Apoptotic (%) [4]: 56% and 54%
- Population Fragmented Nuclei (%) [4]: 13% and 28%
- Population Healthy Nuclei (%) [4]: 62% and 48%
- Population Hoechst High Intensity Objects (%) [4]: 2% and 0%
- Population Membrane Permeable-Phenotype (%) [4]: 1% and 9%
- Population Mitochondria Different-Phenotype (%) [4]: 7% and 9%
- Population Mitotic Cells (%) [4]: 43% and 45%
- Population Normal (%) [4]: 97% and 99%
- Population Pyknosed Nuclei (%) [4]: 23% and 22%
- Population Tubulin-Different-Phenotype (%) [4]: 40% and 53%
- Total Cell Count [4]: 139 and 136
- Population Apoptotic (%) [5]: 50% and 45%
- Population Fragmented Nuclei (%) [5]: 27% and 43%
- Population Healthy Nuclei (%) [5]: 62% and 41%
- Population Hoechst High Intensity Objects (%) [5]: 1% and 4%
- Population Membrane Permeable-Phenotype (%) [5]: 0% and 6%
- Population Mitotic Cells (%) [5]: 50% and 54%
- Population Normal (%) [5]: 98% and 95%
- Population Pyknosed Nuclei (%) [5]: 9% and 15%
- Population Tubulin-Different-Phenotype (%) [5]: 28% and 63%
- Total Cell Count [5]: 164 and 153
- Population Apoptotic (%) [6]: 72% and 63%
- Population Fragmented Nuclei (%) [6]: 19% and 36%
- Population Healthy Nuclei (%) [6]: 62% and 48%
- Population Hoechst High Intensity Objects (%) [6]: 4% and 5%
- Population Membrane Permeable-Phenotype (%) [6]: 0% and 8%
- Population Mitochondria Different-Phenotype (%) [6]: 8% and 10%
- Population Mitotic Cells (%) [6]: 28% and 36%
- Population Normal (%) [6]: 95% and 94%
- Population Pyknosed Nuclei (%) [6]: 18% and 15%
- Population Tubulin-Different-Phenotype (%) [6]: 49% and 58%
- Total Cell Count [6]: 143 and 131
